Legend:
[1] = Inhibition of porcine heart malate dehydrogenase preincubated for 5 min followed by nicotinamide adenine dinucleotide addition and monitered for 90 sec by spectrophotometric method; type: tissue-based, Sus scrofa
In short: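 Porcine heart MDH was used at 2 nM final in 50 mM KPi pH 7 at room temperature. Compound was added from 100× DMSO stock (1% DMSO final) and incubated 5 min. Reactions were followed 90 s spectrophotometrically, with initial rates divided by the negative-control rate. Concentration–response used three replicates per concentration to give IC50 and Hill slope.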

[2] = species: Sus scrofa; assay: Inhibition of porcine heart malate dehydrogenase assessed as critical aggregation concentration preincubated for 5 min followed by nicotinamide adenine dinucleotide addition and monitered for 90 sec by spectrophotometric method; type: tissue-based
[3] = target: T1, Angiotensin-converting enzyme 2 (Homo sapiens, UniProt Q9BYF1); assay: Inhibition of recombinant human ACE2 using MCA-Tyr-Val-Ala-Asp-Ala-Pro-Lys(DNP)-OH as substrate preincubated for 15 mins followed by substrate addition and measured upto 15 mins by fluorescence assay
[4] = species: Sus scrofa; assay: Inhibition of porcine heart malate dehydrogenase assessed as reduction in enzyme inhibition at 3 times IC50 preincubated for 5 min followed by nicotinamide adenine dinucleotide addition and monitered for 90 sec in presence of 0.01% Triton-X100 by spectrophotometric method relative to control; type: tissue-based; design: scale not given: the % may be the effect or the level left
In short: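 After a 5 min room-temperature incubation, the rate was read over 90 s and compared with the negative control. The value is the percent change in inhibition with detergent; triplicate.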

[5] = Inhibition of SARS-Cov2 N-terminal full-length MBP-tagged 3CL protease expressed in Escherichia coli using DABCYL-KTSAVLQSGFRKME-EDANS as substrate preincubated for 30 mins followed by substrate addition and measured after 3 hrs by fluorescence assay; design: species or system Severe acute respiratory syndrome coronavirus 2
[6] = Inhibition of SARS CoV2 C-terminal His6-tagged 3CL protease (3264 to 3569 residues) expressed in Escherichia coli BL21 DE3 using rr-K(MCA)-ATLQAIAS-K(DNP)-COOH preincubated for 1 hr followed by substrate addition and measured after 1 hr in presence of 0.05% Tween-20; design: species or system Severe acute respiratory syndrome coronavirus 2
In short: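 Purified recombinant 3CL-Pro at 50 nM final with quenched fluorogenic peptide at 10 μM final (KM), in 20 mM Tris, 150 mM NaCl, 1 mM EDTA, 1 mM DTT, 0.05% Tween-20, pH 7.4. Drug and enzyme were preincubated 1 h at 37 °C, then substrate was added and fluorescence followed 1 h.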

[7] = Inhibition of SARS-COV2 N-terminal MBP-tagged 3CL protease using DABCYL-KTSAVLQSGFRKME-EDANS as substrate measured upto 30 mins by FRET assay; design: species or system Severe acute respiratory syndrome coronavirus 2
[8] = target: T1, Angiotensin-converting enzyme 2; assay: Inhibition of recombinant SARS-COV2 His-tagged S-RBD binding to recombinant human ACE2 expressed in HEK293T cells incubated for 0.5 hrs by alpha screen assay; type: cell-based
[9] = Inhibition of SARS-COV2 main protease; design: species or system Severe acute respiratory syndrome coronavirus 2

T1 sequence (Q9BYF1 whole entry): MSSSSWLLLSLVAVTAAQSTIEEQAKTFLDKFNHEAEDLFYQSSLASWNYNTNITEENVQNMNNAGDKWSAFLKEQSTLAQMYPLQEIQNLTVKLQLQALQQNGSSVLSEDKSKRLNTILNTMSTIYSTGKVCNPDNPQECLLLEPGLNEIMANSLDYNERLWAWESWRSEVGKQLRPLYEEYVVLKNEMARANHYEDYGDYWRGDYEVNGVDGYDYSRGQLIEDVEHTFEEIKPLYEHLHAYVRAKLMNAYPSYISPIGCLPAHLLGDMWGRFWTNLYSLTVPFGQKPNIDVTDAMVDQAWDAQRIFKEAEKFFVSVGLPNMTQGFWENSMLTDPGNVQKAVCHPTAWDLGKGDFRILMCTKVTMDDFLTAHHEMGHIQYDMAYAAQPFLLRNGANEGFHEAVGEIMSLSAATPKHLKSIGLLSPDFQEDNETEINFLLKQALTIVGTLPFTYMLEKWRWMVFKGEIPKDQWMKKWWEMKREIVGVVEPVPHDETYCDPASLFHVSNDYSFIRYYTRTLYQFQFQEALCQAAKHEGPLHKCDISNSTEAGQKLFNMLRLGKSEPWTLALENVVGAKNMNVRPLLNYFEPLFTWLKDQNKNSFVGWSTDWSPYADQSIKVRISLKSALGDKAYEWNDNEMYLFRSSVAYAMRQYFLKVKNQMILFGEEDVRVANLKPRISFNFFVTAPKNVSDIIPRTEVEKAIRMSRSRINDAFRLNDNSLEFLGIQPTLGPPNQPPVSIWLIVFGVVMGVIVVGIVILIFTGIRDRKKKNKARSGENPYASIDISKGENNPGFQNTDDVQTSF

Row | SMILES | IC50 [1] [µM] | CAC [2] [µM] | IC50 [3] [µM] | Activity [4] [%] | IC50 [5] [µM] | IC50 [6] [µM] | IC50 [7] [µM] | IC50 [8] [µM] | IC50 [9] [µM]
1 | C[C@@H](NCCCc1cccc(C(F)(F)F)c1)c1cccc2ccccc12 | 74 | 53 | 28.2 | 81 | – | – | – | – | –
2 | COc1ccc(-c2ccc3cc(C(=O)O)ccc3c2)cc1C12CC3CC(CC(C3)C1)C2 | 14 | 9.2 | – | 77 | – | – | – | – | –
3 | O=C(O)c1cccc(CN2C(=O)/C(=C(\c3ccccc3)c3ccc(Cl)cc3)c3ccccc32)c1 | 24 | 49 | – | 22 | 35.5 | > 200 | – | – | –
4 | C/C(=C\c1ccc(C(=O)O)cc1)c1ccc2c(c1)C(C)(C)CCC2(C)C | 4.4 | 5.2 | – | 83 | 35.5 | > 200 | – | – | –
5 | O=C(O)c1ccc(N2C(=O)/C(=C\c3ccc(-c4ccc([N+](=O)[O-])cc4)o3)C=C2c2ccccc2)cc1 | 0.36 | 6.2 | – | 75 | – | 100 | 18.3 | – | –
6 | CC(C)=CC[C@@H](O)C1=CC(=O)c2c(O)ccc(O)c2C1=O | – | 7.7 | – | 92 | – | – | – | – | –
7 | Cc1c(-c2ccc(O)cc2)n(Cc2ccc(OCCN3CCCCCC3)cc2)c2ccc(O)cc12 | – | – | – | 70 | – | – | – | – | –
8 | O=C1c2c(O)cccc2Cc2cccc(O)c21 [ANTHRALIN] | 2.5 | 4.5 | – | 93 | – | – | – | – | –
9 | c1ccc(-c2ccc(C(c3ccccc3)n3ccnc3)cc2)cc1 (stereo unspecified) [BIFONAZOLE] | 17 | – | – | – | – | – | – | – | –
10 | CC(C)(C)[C@H]1CC[C@H](CC2=C(O)C(=O)c3ccccc3C2=O)CC1 [BUPARVAQUONE] | 8.2 | 32 | – | 90 | – | – | – | – | –
11 | Oc1c(I)cc(Cl)c2cccnc12 [CLIOQUINOL] | 4.3 | – | – | 57 | – | – | – | – | –
12 | COc1c2ccc(-c3ccccc3)oc-2cc(=O)c1C [DRACORHODIN] | 7.7 | 22 | – | 86 | – | – | – | – | –
13 | Cc1cc(O)c2c(c1)C(=O)c1cc(O)cc(O)c1C2=O [EMODIN] | 12.7 | 6 | – | – | – | – | – | – | –
14 | Cc1cc(-c2ccc(/N=N/c3ccc4c(S(=O)(=O)O)cc(S(=O)(=O)O)c(N)c4c3O)c(C)c2)ccc1/N=N/c1ccc2c(S(=O)(=O)O)cc(S(=O)(=O)O)c(N)c2c1O [EVANS BLUE] | 0.01 | – | – | 64 | – | – | – | – | –
15 | Cc1cc2c(C(C)C)c(O)c(O)c(C=O)c2c(O)c1-c1c(C)cc2c(C(C)C)c(O)c(O)c(C=O)c2c1O [GOSSYPOL] | 0.82 | 34 | – | 92 | 39.8 | > 200 | – | – | –
16 | O=C1C=C2CC3(O)COc4c(ccc(O)c4O)C3=C2C=C1O (stereo unspecified) [HEMATEIN] | 7.6 | 123 | – | 24 | – | > 200 | – | 10 | –
17 | Cc1cc(O)c2c(=O)c3c(O)cc(O)c4c5c(O)cc(O)c6c(=O)c7c(O)cc(C)c8c1c2c(c34)c(c78)c65 [HYPERICIN] | 0.15 | 0.3 | – | 83 | – | – | – | – | 19.3
18 | COC(=O)C1=C(C)NC(C)=C(C(=O)OC(C)(C)CN(C)CCC(c2ccccc2)c2ccccc2)C1c1cccc([N+](=O)[O-])c1 (stereo unspecified) [LERCANIDIPINE] | 2.2 | 4 | – | 95 | – | > 200 | – | – | –
19 | COC(=O)C1=C(C)NC(C)=C(C(=O)OCCN2CCN(C(c3ccccc3)c3ccccc3)CC2)C1c1cccc([N+](=O)[O-])c1 (stereo unspecified) [MANIDIPINE 6300] | 2 | 2.8 | – | 92 | – | > 100 | – | – | –
20 | O=c1c(O)c(-c2cc(O)c(O)c(O)c2)oc2cc(O)cc(O)c12 [MYRICETIN] | – | 7.4 | – | – | – | – | – | 10 | –
21 | Brc1c(Br)c(Br)c2[nH]nnc2c1Br [TETRABROMOBENZOTRIAZOLE] | 14.6 | – | – | 61 | – | – | 4 | – | –
22 | Cc1c(C)c2c(c(C)c1O)CCC(C)(CCCC(C)CCCC(C)CCCC(C)C)O2 (stereo not drawn) [alpha-TOCHOPHEROL] | 0.079 | 1.5 | – | 69 | – | – | – | – | –
